Test results published in ChEMBL document CHEMBL4052759, “Discovery of DS79182026: A potent orally active hepcidin production inhibitor” (Bioorg Med Chem Lett, 2017).
The source made the active and inactive calls. The rule behind the calls is not given here.

Legend:
[1] = Lipophilicity, log D of the compound; format: physicochemical; conditions: octanol/water
[2] = Tmax in C57BL/6J mouse at 30 mg/kg, po by LC-MS/MS analysis; format: ADME, organism-based; conditions: in vivo
[3] = Metabolic stability in mouse liver microsomes assessed as parent compound remaining at 1 uM after 0.5 hrs by LC-MS/MS analysis; format: ADME, microsome; conditions: read-out: Stability
HepG2 = experiment: Inhibition of human recombinant BMP6-stimulated hepcidin mRNA expression in human HepG2 cells after 6 hrs by qRT-PCR analysis; format: functional, cell-based; conditions: HepG2, 6 h
[4] = AUC in C57BL/6J mouse at 30 mg/kg, po by LC-MS/MS analysis; format: ADME, organism-based; conditions: in vivo
Mus musculus = experiment: Antiinflammatory activity in C57BL/6J mouse assessed as reduction in recombinant mouse IL-6 induced serum hepcidin level at 30 mg/kg, po pretreated for 30 mins followed by IL-6 challenge measured after 4 hrs by LC-MS/MS analysis; format: functional, organism-based
How it was run: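 9-week-old male C57BL/6J mice were dosed orally at 30 mg/kg (0.5% methylcellulose suspension, n = 4) 30 min before intravenous mouse IL-6. Blood was taken 4 h after IL-6 and serum hepcidin was measured. Groups were compared by t-test against saline-treated and 0.5% MC vehicle-treated groups.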

[5] = Cmax in C57BL/6J mouse at 30 mg/kg, po by LC-MS/MS analysis; format: ADME, organism-based; parameters: dose 30 mg/kg, route oral; conditions: in vivo
[6] = biological target: T1, Serine/threonine-protein kinase D2 (Homo sapiens) (UniProt Q9BZL6); experiment: Inhibition of PKD2 (unknown origin) at 0.078 uM relative to control
T1 sequence (whole entry): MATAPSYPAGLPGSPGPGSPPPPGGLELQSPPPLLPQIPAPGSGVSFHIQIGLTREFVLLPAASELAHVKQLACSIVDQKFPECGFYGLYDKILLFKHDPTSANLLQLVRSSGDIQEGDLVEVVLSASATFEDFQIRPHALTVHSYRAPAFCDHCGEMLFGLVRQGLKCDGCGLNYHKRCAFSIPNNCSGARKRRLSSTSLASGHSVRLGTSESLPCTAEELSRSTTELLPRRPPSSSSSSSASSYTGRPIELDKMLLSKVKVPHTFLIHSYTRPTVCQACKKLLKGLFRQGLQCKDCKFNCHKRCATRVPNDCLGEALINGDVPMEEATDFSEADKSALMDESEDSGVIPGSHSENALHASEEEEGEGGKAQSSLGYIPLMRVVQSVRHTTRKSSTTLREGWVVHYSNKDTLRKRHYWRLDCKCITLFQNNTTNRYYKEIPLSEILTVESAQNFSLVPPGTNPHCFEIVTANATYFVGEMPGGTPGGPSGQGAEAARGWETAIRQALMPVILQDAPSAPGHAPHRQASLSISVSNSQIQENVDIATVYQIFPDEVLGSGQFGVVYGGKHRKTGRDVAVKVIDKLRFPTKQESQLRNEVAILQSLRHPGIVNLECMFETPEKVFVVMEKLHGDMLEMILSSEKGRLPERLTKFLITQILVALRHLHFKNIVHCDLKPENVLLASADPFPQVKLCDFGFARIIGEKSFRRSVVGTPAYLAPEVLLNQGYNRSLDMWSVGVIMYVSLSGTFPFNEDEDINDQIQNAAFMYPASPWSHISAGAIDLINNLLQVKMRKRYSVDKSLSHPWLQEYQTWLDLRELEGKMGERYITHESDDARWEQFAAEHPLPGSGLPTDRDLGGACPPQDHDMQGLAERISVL

[7] = biological target: Calcium/calmodulin-dependent protein kinase type II subunit beta (Homo sapiens) (UniProt Q13554); experiment: Inhibition of CaMK2-beta (unknown origin) at 0.49 uM relative to control
[8] = biological target: Casein kinase I isoform gamma-1 (Homo sapiens) (UniProt Q9HCP0); experiment: Inhibition of CK1-gamma1 (unknown origin) at 0.49 uM relative to control
[9] = biological target: Death-associated protein kinase 3 (Homo sapiens) (UniProt O43293); experiment: Inhibition of ZIPK (unknown origin) at 0.49 uM relative to control
[10] = biological target: Protein-tyrosine kinase 2-beta (Homo sapiens) (UniProt Q14289); experiment: Inhibition of PYK2 (unknown origin) at 0.49 uM relative to control
[11] = biological target: Calcium/calmodulin-dependent protein kinase type 1D (Homo sapiens) (UniProt Q8IU85); experiment: Inhibition of CamK1d (unknown origin) at 0.49 uM relative to control
[12] = biological target: Protein kinase C beta type (Homo sapiens) (UniProt P05771); experiment: Inhibition of PKC-beta2 (unknown origin) at 0.49 uM relative to control
[13] = biological target: Ephrin type-A receptor 2 (Homo sapiens) (UniProt P29317); experiment: Inhibition of EPHA2 (unknown origin) at 0.49 uM relative to control
[14] = biological target: Discoidin domain-containing receptor 2 (Homo sapiens) (UniProt Q16832); experiment: Inhibition of DDR2 (unknown origin) at 0.49 uM relative to control
[15] = biological target: Ephrin type-A receptor 5 (Homo sapiens) (UniProt P54756); experiment: Inhibition of EPHA5 (unknown origin) at 0.49 uM relative to control
[16] = biological target: Protein kinase C theta type (Homo sapiens) (UniProt Q04759); experiment: Inhibition of PKC-theta (unknown origin) at 0.49 uM relative to control
[17] = biological target: Serine/threonine-protein kinase PAK 2 (Homo sapiens) (UniProt Q13177); experiment: Inhibition of PAK2 (unknown origin) at 0.49 uM relative to control
[18] = biological target: Fibroblast growth factor receptor 2 (Homo sapiens) (UniProt P21802); experiment: Inhibition of FGFR2 (unknown origin) at 0.49 uM relative to control
[19] = biological target: Ephrin type-B receptor 3 (Homo sapiens) (UniProt P54753); experiment: Inhibition of EPHB3 (unknown origin) at 0.45 uM relative to control
Homo sapiens = species on record: Homo sapiens; experiment: Inhibition of PKA (unknown origin) at 0.45 uM relative to control
[20] = biological target: Tyrosine-protein kinase Yes (Homo sapiens) (UniProt P07947); experiment: Inhibition of Yes (unknown origin) at 0.45 uM relative to control
[21] = biological target: RAC-beta serine/threonine-protein kinase (Homo sapiens) (UniProt P31751); experiment: Inhibition of AKT2 (unknown origin) at 0.45 uM relative to control
[22] = biological target: Tyrosine-protein kinase JAK2 (Homo sapiens) (UniProt O60674); experiment: Inhibition of JAK2 (unknown origin) at 0.45 uM relative to control
[23] = biological target: Rho-associated protein kinase 2 (Homo sapiens) (UniProt O75116); experiment: Inhibition of ROCK2 (unknown origin) at 0.45 uM relative to control
[24] = biological target: Calcium/calmodulin-dependent protein kinase type II subunit beta (Homo sapiens) (UniProt Q13554); experiment: Inhibition of CaMK2-beta (unknown origin) at 0.45 uM relative to control
[25] = biological target: MAP/microtubule affinity-regulating kinase 4 (Homo sapiens) (UniProt Q96L34); experiment: Inhibition of MARK4 (unknown origin) at 0.45 uM relative to control

COC(=O)Nc1noc2cc(-c3c(-c4ccccn4)n[nH]c3C)ccc12 gave a logD [1] of 2.5, a Tmax [2] of 1 h and a remaining at 0.5 h, 1 µM [3] of 87%. The IC50 (HepG2) was 39 nM, the AUC [4] was 36200 ng·h/mL and the Activity (Mus musculus) was “Active”. It also gave a Cmax [5] of 9170 ng/mL and an inhibition [6] of -0.7%.
For Cc1[nH]nc(C2CC2)c1-c1ccc2c(NC(=O)C3CC3)noc2c1, the inhibition [7] was 2.3%, the inhibition [8] was 0.7% and the inhibition [9] was 2.3%. The inhibition [10] was 1.3%, the inhibition [11] was -4.3% and the inhibition [12] was 5.3%. For the same molecule, the inhibition [13] was -0.3%, the inhibition [14] was 2% and the inhibition [15] was 3%. For the same molecule, the IC50 (HepG2) was 290 nM, the inhibition [16] was 6% and the inhibition [17] was -0.3%. The inhibition [18] was -0.7%.
Cc1n[nH]c(C)c1-c1ccc2c(NC(=O)c3ccc(N4CCN(C)CC4)cc3)n[nH]c2c1 gave an inhibition [19] of 2.7%, an inhibition (Homo sapiens) of 3% and a logD [1] of 2.4. It also gave an inhibition [20] of 49%, an inhibition [21] of -2% and a Tmax [2] of 3.25 h. The inhibition [22] was 26%, the remaining at 0.5 h, 1 µM [3] was 80% and the inhibition [23] was 0.7%. The IC50 (HepG2) was 230 nM, the AUC [4] was 2550 ng·h/mL and the inhibition [24] was -0.3%. For the same molecule, the inhibition [25] was 37%, the Activity (Mus musculus) was “Active” and the Cmax [5] was 920 ng/mL.
